MC4R barr agon = MC4R agonists recruiting beta-arrestin, primary screen, cell-based, luminescence, agonist arm of biased-ligand search; Melanocortin receptor 4 (Homo sapiens), P32245; U2OS MC4R beta-arrestin complementation; percent of melanotan II response, DMSO zero; activation, % at 8.9 µM; 360,000 tested, 0.98% active; AID 540308, 2011;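 active means activation above a per-plate cutoff, the mean activation of sample wells on that plate plus 3 SD, cut at about 8% in these data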
Target sequence (P32245 whole entry, looked up): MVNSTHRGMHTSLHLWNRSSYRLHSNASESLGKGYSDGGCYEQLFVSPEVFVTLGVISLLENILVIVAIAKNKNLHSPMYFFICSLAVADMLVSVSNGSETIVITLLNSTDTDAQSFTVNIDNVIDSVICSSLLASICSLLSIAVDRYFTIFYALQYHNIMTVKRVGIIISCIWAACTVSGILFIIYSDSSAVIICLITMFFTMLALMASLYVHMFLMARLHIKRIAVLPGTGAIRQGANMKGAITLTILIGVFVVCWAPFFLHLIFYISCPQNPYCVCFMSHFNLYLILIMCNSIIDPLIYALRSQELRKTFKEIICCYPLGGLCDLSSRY
NTR1 ag = agonists of human NTR1, primary screen, imaging, U2OS cells, beta-arrestin-GFP, high content. Neurotensin receptor type 1 (Homo sapiens), P30989. NTR1-U2OS beta-arrestin-GFP spot imaging, agonist mode. activation, % at 20 µM. 330,000 tested, 0.17% active. AID 493036, 2011;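 active means activation at or above 40% of the spot to cytoplasm intensity ratio, with at least 20 cells analyzed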;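 further: 0% = DMSO without peptide and 100% = 100 nM NTR1 peptide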
MC4R antagonist = MC4R antagonists of cAMP signaling, primary screen, cell-based, TR-FRET, antagonist arm of biased-ligand search | MC4R-expressing cells, MTII-stimulated cAMP, LANCE TR-FRET | inhibition, % at 6.5 µM | 360,000 tested, 0.48% active | AID 540295, 2011;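 active means inhibition above its plate's cutoff, the mean of tested wells on that plate plus 3 SD, cut at about 29% in these data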;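 further: 0% = Melanotan II alone and 100% = Melanotan II plus saturating MCL0020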
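Assay system: human MC4R-expressing U2OS cells; reagent: Melanotan II stimulation of cells; dosing: 6.5 µM single dose; timing: compound 30 min, challenge 1 h, detection 1 h; signal: TR-FRET cAMP assay; replicates: one well per compound, no replicates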
PG9 Ab binder = binders of HIV-1 gp120 antibody PG9, primary screen, biochemical, TR-FRET. TR-FRET gp120-PG9 antibody binding. inhibition, % at 6.7 µM. 360,000 tested, 0.43% active. AID 624416, 2012; in the data active means inhibition above about 8.5%
Rev-erbA mod = modulators of Rev-erb alpha DNA binding, primary screen, biochemical, FITC-DNA, fluorescence polarization, uHTS | Nuclear receptor subfamily 1 group D member 1 (Homo sapiens), P20393 | Rev-erbα–FITC-DNA binding, 90 min | activity, % at 10 µM | 370,000 tested, 0.79% active | AID 1259318, 2017;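 active means activity above about 14%, limit read from the data; passing the limit was not always enough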;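 further: 0% = DMSO wells with 35 nM protein and 100% = DMSO wells with 750 nM protein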
MC4R barr conf = MC4R beta-arrestin agonists, retest, confirmation, cell-based, luminescence, U2OS. shares compounds with MC4R barr agon. U2OS MC4R beta-arrestin recruitment; scaled DMSO 0%, Melanotan II 100%. activation, % at 8.9 µM. 2,400 tested, 31% active. AID 602192, 2012;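 active means mean activation across replicates above the hit cutoff set in the earlier primary screen, cut at about 8% in these data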
MOR-DOR barr ag = agonists of MOR-DOR heterodimerization, counter-screen for MC4R biased agonist project, cell-based, luminescence; shares compounds with MC4R barr agon; U2OS PathHunter beta-arrestin, beta-gal luminescence; percent of deltorphin B response, DMSO zero; activation, % at 9.2 µM; 2,400 tested, 5.8% active; AID 602194, 2012;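 active means mean activation across replicates exceeds the hit threshold derived in the earlier primary screen, cut at about 18% in these data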;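 further: 100% = deltorphin B at 0.9 µM final and 0% = DMSO alone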
* hit, by the source's call; . = no result given. Compounds with a hit are over-represented: about 2.5% of the library has one in this group of screens.

SMILES	MC4R barr agon	NTR1 ag	MC4R antagonist	PG9 Ab binder	Rev-erbA mod	MC4R barr conf	MOR-DOR barr ag
COc1ccc(C(=O)Nc2ccccc2NC(=O)c2ccc(OC)cc2)cc1	-1.4	0.2	3.1	-2.1	-3.0	.	.
CCCOc1ccc(N2C(=O)CC(NNC(=O)c3ccc(COc4ccccc4)o3)C2=O)cc1 (stereo unspecified)	13.0*	0.5	20.6	-3.0	-0.2	4.8	7.1
O=S1(=O)c2ccc(N3CCN(Cc4ccccc4F)CC3)cc2Oc2ccccc2CN1Cc1cn(Cc2ccc(C(F)(F)F)cc2)nn1	.	.	.	.	1.5	.	.
CC(C)CC(N)c1csc(Nc2ccc(C(F)(F)F)cn2)n1 (stereo unspecified)	10.0*	.	-1.0	-0.7	-6.9	25.8*	13.1
O=c1c2c(c1=O)N(CCP(=O)(O)O)CCCN2	.	.	.	.	2.3	.	.
COc1ccc(C(=O)Nc2ccc(NC(=O)c3cccc(F)c3)cn2)cc1	-1.1	3.8	6.1	2.5	1.0	.	.
O=C(Nc1ccc(F)cc1F)c1csc(-c2cccs2)n1	14.6*	1.6	-2.4	-0.2	4.2	0.0	3.6
Cn1c(-c2ccc(Cl)cc2)ccc(C#N)c1=O	10.9*	-2.4	-1.8	2.6	3.9	0.0	5.3
CCCN1CCS(=O)(=O)N(Cc2cn(Cc3ccc(F)cc3)nn2)C(C(=O)OC)C1 (stereo unspecified)	.	.	.	.	-3.6	.	.
CC(=O)OCCC(CC(C)C)NC(=O)[C@H](CC(C)C)NC(=O)OCc1ccccc1 (stereo partly specified)	.	.	.	.	3.5	.	.
O=C(C(=O)N1CCC(CNS(=O)(=O)c2ccc(F)c(F)c2)CC1)c1cc2ccccc2o1	.	.	.	-0.2	-1.0	.	.
COc1ccc(/C=N/NC(=O)c2nc(-c3ccccc3)cc(-c3ccccc3)n2)cc1OC	19.1*	4.6	10.5	0.7	0.1	2.1	4.5
COc1ccccc1N=c1oc2c(OC)cccc2cc1C(=O)NCc1ccco1	24.2*	10.2	0.7	.	.	4.2	25.3*
O=C(COC(=O)c1ccccc1Nc1ccccc1)Nc1ccccc1	15.5*	3.2	4.3	-1.9	5.1	3.0	8.5
C=CCn1c(SCC(=O)Nc2ccc(OC)cc2)nc2ccccc2c1=O	14.9*	0.6	1.6	-0.2	-2.0	-1.5	1.2
CCC(C)N(Cc1ccc(OC)cc1OC)S(=O)(=O)c1cc(Br)ccc1Br (stereo unspecified)	.	.	.	-0.8	5.5	.	.
Nc1ccc(O)cc1C(=O)OCC(=O)c1ccc(C2CCCCC2)cc1	21.3*	.	6.6	-3.7	-2.5	11.9*	13.8
Cc1ccc(C(=O)OCn2ncc(Cl)c(Cl)c2=O)cc1	0.5	1.2	-2.4	-1.9	-1.5	.	.
c1ccc(OCCCn2nnc(-c3ccc(N4CCOCC4)cc3)n2)cc1	17.4*	-1.2	-2.2	0.8	1.4	3.3	12.0
CCCCn1c(CCc2ccccc2)nc2cc3[nH]c(=O)c(C(C)C)nc3cc21	5.7	10.2	-5.5	-0.1	-1.3	.	.
COc1ccc(-c2csc(NC(=O)C3CC(=O)N(c4ccc5c(c4)OCCO5)C3)n2)cc1 (stereo unspecified)	1.7	-0.8	14.5	-0.8	10.0	.	.
COC(=O)C1=C(C)N(Cc2ccc(C(F)(F)F)cc2)C(=NCc2ccccc2C(F)(F)F)NC1c1ccccc1C(F)(F)F (stereo unspecified)	.	.	.	-1.1	-3.6	.	.
CCn1c(O)c(/C=N/N=C/c2ccc(OC)cc2)c2cc(C3=NNC(=O)CC3)ccc21	17.8*	6.3	12.9	-1.2	-0.2	7.3	7.1
O=S1(=O)CC2c3ccccc3CCN2CN1Cc1ccc(F)cc1 (stereo unspecified)	.	.	.	.	-3.8	.	.
Nc1nc2c(Br)ccc(Br)c2cc1C(=O)NCc1cccc2ccccc12	.	.	.	0.5	10.5	.	.
SMILES	MC4R barr agon	NTR1 ag	MC4R antagonist	PG9 Ab binder	Rev-erbA mod	MC4R barr conf	MOR-DOR barr ag
O=C(NC1CCCCN(Cc2cccc(C(F)(F)F)c2)C1=O)c1ccc(Cl)c(Cl)c1 (stereo unspecified)	.	.	.	.	3.4	.	.
NC(=O)c1c(NC(=O)C2COc3ccccc3O2)sc2c1CCN(Cc1ccccc1)C2 (stereo unspecified)	13.9*	13.6	20.8	-69.7	3.6	1.2	5.5
Cc1ccc(F)cc1C(=O)N(Cc1ccccn1)CC1CCCO1 (stereo unspecified)	.	.	.	.	10.3	.	.
CCOC(=O)C1=C(C)N=C2SCCC(=O)N2C1c1ccc(C(=O)OC)cc1 (stereo unspecified)	-1.2	0.9	9.4	-0.6	2.9	.	.
CCOC(=O)C(Cc1ccccc1)CP(=O)(OC)[C@@H](C)NC(=O)OCc1ccccc1 (stereo partly specified)	.	.	.	.	-2.6	.	.
C=CCSc1nc2c(c(=O)[nH]c(=O)n2C)n1Cc1ccc(C)cc1	13.9*	6.4	-42.3	-1.1	8.8	1.4	5.7
O=C(NC1CCCCC1)C(c1cccs1)N(C(=O)C(F)(F)F)c1ccccc1 (stereo unspecified)	27.1*	3.5	3.9	0.1	4.4	4.7	6.5
CC(C)(C)N(Cc1cn(CC2CCCCC2)nn1)S(=O)(=O)c1ccccc1Br	.	.	.	.	1.7	.	.
COC(=O)[C@]12C[C@H](CC(=O)N3CCSCC3)C(=O)N(CCC3=CCCCC3)C1=C[C@H](C1CCCC1)O[C@@H]2C	.	.	.	.	-2.7	.	.
CCCOc1ccc2c(c1)C(=NN=C(N)N)c1cc(OCCC)ccc1-2	14.0*	79.8*	6.8	1.7	1.3	10.8*	8.7
Cn1sc(NC(=O)c2ccc(Cl)cc2)nc1=O	-1.8	-0.5	4.7	-0.8	0.8	.	.
Cc1ccccc1Cn1cccc1/C=C1/C(=N)N2C=CSC2=NC1=O	13.9*	3.3	0.9	1.1	-4.6	2.5	1.7
CSc1ncccc1C(=O)OCc1ccc([N+](=O)[O-])cc1	11.9*	1.6	2.1	-1.5	-3.2	0.7	3.3
CCn1cc([N+](=O)[O-])c(C(=O)N2N=C(c3ccc4ccccc4c3)CC2c2cc(Br)ccc2O)n1 (stereo unspecified)	15.9*	6.5	5.5	.	.	9.0*	6.5
CN(C)CCNC(=O)c1cccc(-c2cnc3c(NC=O)cc(-c4cccc(F)c4)cn23)c1	-0.6	.	-3.4	-0.6	-1.6	.	.
CCOC(=O)c1sc(NC(=O)c2cccc(S(=O)(=O)N(CC)CC)c2)cc1C	11.7*	-1.6	17.6	0.4	-3.5	0.5	5.4
Cc1cccc(NC(=O)OC2CC3CC2[C@H]2CCCCN2C3)c1 (stereo partly specified)	.	.	.	.	-3.2	.	.
